Source: PubChem
NF-kB expr up = NF-kB expression increase, human neuronal cells | actives 1.6% (n = 190,000) | NF-kB reporter expression; active compounds read high | AID 1239 | fold change at 12.5 µM; in the data active = fold change above about 3.3
STAT1 inh = reduces IFN-gamma driven STAT1 reporter signal; NIH 3T3 STAT1-luciferase reporter, luminescence; inhibition, % at 5.5 µM; actives 0.35% (n = 200,000); AID 920;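 active = inhibition above a set limit, the mean inhibition across all tested compounds plus 3 SD, cut at about 34% in these data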;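 note: 0% = IFN-gamma with DMSO and 100% = IFN-gamma with 300 µM nifuroxazide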
APP 5'UTR act = APP 5'UTR luciferase reporter activation | SH-SY5Y APP 5'UTR luciferase reporter, luminescence; zero percent = DMSO vehicle wells | activation, % at 2 µM | actives 1% (n = 190,000);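 active = activation above a set limit, based on mean plus 3 SD of controls, cut at about 140% in these data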
STAT1 act = STAT1 signaling activation; NIH 3T3 STAT1-luciferase reporter, IFN-gamma, luminescence; 100% = IFN-gamma alone, no compound; activation (% of control), % at 5.5 µM; actives 2.6% (n = 200,000); AID 932;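 active = activation above the screen-wide mean activation plus 3 SD, cut at about 130% in these data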;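 note: raw ratio to IFN-gamma control signal so 100% means no change and 0% no light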
STAT3 act = activators of IL-6 induced STAT3 signaling; AID 871; actives 0.91% (n = 190,000); U3A cells, IL-6 STAT3-luciferase reporter, luminescence; 100% = signal with IL-6 EC80 alone; activation (% of control), % at 5.6 µM;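 active = activation above the screen-wide mean of compound activation plus 3 SD, cut at about 130% in these data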;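 note: 0% = background luminescence of wells with medium and substrate only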
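System – human U3A cells carrying STAT3-luciferase construct · Probe or stimulus – Interleukin-6, 33 ng/mL · Schedule – compound 1 h, then IL-6 6 h at 37 °C · Signal – luminescence from STAT3-driven luciferase reporter · Evaluation – percent of IL-6-only median luminescence · Benchmarks – IL-6-only high control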
STAT3 blocker = reduces IL-6 driven STAT3 reporter signal; U3A cells, IL-6 STAT3-luciferase reporter, luminescence; host cell line lacks STAT1; actives 0.89% (n = 190,000); inhibition, % at 5.5 µM; AID 862;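 active = inhibition above the mean inhibition across all screened compounds plus 3 SD, cut at about 44% in these data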;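 note: 0% = DMSO only wells and 100% = 100 µM nifuroxazide control wells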
An asterisk follows results filed as active. Compounds with a hit are over-represented: about 4.9% of the library has one in this group of screens.

SMILES | NF-kB expr up | STAT1 inh | APP 5'UTR act | STAT1 act | STAT3 act | STAT3 blocker
COc1ccc(C(=O)Nn2c(SCC(=O)NCC3CCCO3)nc3ccccc3c2=O)cc1 (configuration not stated) | 0.81 | 47* | 57 | 57 | 34 | 77*
O=C(NNc1nc2ccccc2s1)Nc1ccccc1 | 1.7 | -42 | 115 | 138* | 101 | -2
CN(Cc1nc(Cc2cccc(C(F)(F)F)c2)no1)C1CC(C)(C)NC(C)(C)C1 | 1 | -2 | -13 | 103 | 102 | -1
Cc1ccc(Nc2nc(=O)c3cccnc3s2)cc1 | 4.3* | -41 | 68 | 137* | 144* | -47
O=c1c2ccccc2nc2n1CC/C2=C\c1ccccc1[N+](=O)[O-] | 0.83 | 1 | 12 | 99 | 157* | -65
O=C(O)c1cn(Cc2ccccn2)c(=O)c2ccccc12 | 0.94 | -10 | 152* | 109 | 107 | -6
Oc1ccc(-c2n[nH]c(C(F)(F)F)c2-c2ccccc2)c(O)c1 | 0.81 | 41* | 5 | 61 | 40 | 72*
CC(=O)Nc1cccc(Oc2ccc(-c3noc(C)n3)cc2)c1 | 2.6 | -39 | 89 | 138* | 97 | 3
COc1cccc(-c2noc(-c3ccc(Br)o3)n2)c1 | 3.6* | -42 | 95 | 136* | 94 | 9
CC(C)=CCN1CCNC(=O)C1CC(=O)NCc1nc(C)c(C)s1 (configuration not stated) | 1.4 | -2 | 28 | 100 | 108 | -4
O=C(Oc1ccc(-c2ccccc2)cc1)N1CCCCC1 | 7* | -33 | 5 | 130* | 98 | 3
CC(C)NC(=O)c1cc(-c2cccs2)on1 | 4* | -24 | 62 | 122 | 116 | -11
COc1ccc(CCNC(=S)N2CCC(Cc3ccccc3)CC2)cc1OC | 0.93 | 12 | 3 | 88 | 93 | 14
CCc1ccc(NC(=O)c2cc(CC(C)C)on2)cc1 | 2.6 | -28 | 8 | 127 | 106 | -7
O=C1NC(=O)/C(=C\c2ccc(Oc3cnccn3)cc2)S1 | 2.2 | -43 | 33 | 140* | 129 | -35
COc1ccc(NC(=O)c2ccccc2C)c(OC)c1 | 1.2 | 3 | 0 | 97 | 90 | 15
Clc1cccc(CN2CCN(Cc3nc(CCc4ccccc4)no3)CC2)c1 | 1.1 | 9 | -4 | 90 | 98 | 7
CCC(C)/C(C)=N/NC(=O)c1ccc(CSc2nc3ccccc3s2)cc1 (configuration not stated) | 1.3 | -33 | 46 | 130* | 119 | -20
CCCC(=O)Nc1ccc(Oc2ccc(NC(=O)CCC)cc2)cc1 | 1.1 | -5 | 2 | 100 | 102 | 0
O=C(NC(=S)NCCC1=CCCCC1)c1cncc(Br)c1 | 1.1 | -4 | 20 | 103 | 99 | 4
Nc1cc(C(F)(F)F)cc2c1SCC(=O)N2 | 1 | -5 | -8 | 104 | 109 | -9
O=C(NCc1ccco1)c1ccc(-c2ccccc2Cl)o1 | 2.4 | -25 | 25 | 123 | 102 | 6
O=C1c2ccccc2NC(c2ccc3c(c2)OCCO3)N1c1ccc2c(c1)OCCO2 (configuration not stated) | 4.4* | -19 | 85 | 119 | 85 | 24
CCC(C)c1ccccc1NC(=O)C(C)N(C)Cc1cccc(OC)c1 (configuration not stated) | 1.1 | 10 | -17 | 89 | 103 | 4
Cc1ccc(N2C(=O)c3ccc(N)cc3C2=O)cc1 | 3.5* | -54 | 29 | 149* | 111 | -7
SMILES | NF-kB expr up | STAT1 inh | APP 5'UTR act | STAT1 act | STAT3 act | STAT3 blocker
CCOc1ccccc1NC(=O)c1cc(C(=O)Nc2ccccc2OCC)cc(N2C(=O)CCC2=O)c1 | 1.1 | 7 | 15 | 94 | 90 | 16
CC(C)(C)CC(=O)Nc1nnc(-c2cccs2)s1 | 2.1 | -44 | 38 | 140* | 112 | -10
O=C1c2ccccc2C(=O)C1c1ccc(O)cc1 | 3.8* | 1 | 48 | 98 | 84 | 21
COc1ccc(N/C=C/C(=O)c2ccc(Cl)cc2)cc1 | 1 | -45 | 152* | 140* | 104 | -4
CCOC(=O)CC(=O)CSc1nc2c(cc1C#N)CCCCC2 | 4.6* | -45 | 126 | 141* | 94 | 11
CCOc1cc(C2NN=C(c3ccccc3)S2)ccc1OCc1ccc(F)cc1 (configuration not stated) | 4.5* | -36 | 97 | 133* | 95 | 7
COc1ccc(C(=O)Nc2cc(OC)cc(OC)c2)cc1 | 2.5 | -34 | 125 | 132* | 81 | 24
CCNC(=S)SCCOc1ccc(C)cc1 | 1 | -1 | -4 | 101 | 105 | -9
CCCCCOc1ccc(CN2CCOCC2)cc1Cl | 1.9 | -15 | 144* | 116 | 106 | -1
CCOc1ccc(Oc2ccc(Cl)cc2N)cc1 | 1.4 | -5 | 109 | 106 | 106 | -2
C[C@H](NC(N)=O)C(=O)Nc1ccc(OCc2ccccc2)cc1 | 2.2 | -35 | 52 | 132* | 108 | -7
Cn1c(NC(=O)c2cccnc2)nc2ccccc21 | 2.2 | -52 | 74 | 148* | 99 | 6
O=C(Oc1ccccc1C(=O)Nc1ccccc1)c1ccccc1Br | 3.7* | 11 | -59 | 90 | 83 | 24
O=C(CSc1ncnc2ccccc12)N1CCCC1 | 1.9 | -9 | 23 | 108 | 107 | 1
COC(=O)C1CSC(C(=O)OC)N1C(=O)CN1CCN(c2ccccc2)CC1 (configuration not stated) | 1 | -2 | -3 | 102 | 101 | 0
COC(=O)c1sc(NC(=S)NC(=O)c2ccccc2F)nc1C | 1.3 | -32 | 78 | 129* | 108 | -7
O=C(CN(c1ccc(F)cc1)S(=O)(=O)c1ccccc1)NCCSC1CCCCC1 | 0.72 | 0 | 13 | 100 | 107 | -12
Cc1ccc(C(=O)N/N=C2\CCc3ccccc32)c(C)c1 | 5.7* | -54 | 127 | 149* | 105 | -2
CCN(CC)S(=O)(=O)c1ccc(C)c(NS(=O)(=O)c2cc(/C=C/C(=O)O)cc(OC)c2OC)c1 | 1 | -5 | 12 | 102 | 101 | 0
O=C(N/N=C/c1ccccc1Cl)c1[nH]c2ccc(Br)cc2c1-c1ccccc1 | 4.1* | -4 | -96 | 104 | 135* | -40
Cc1nn(C)c(C)c1CNC(=O)Nc1ccc2c(c1)OCO2 | 1.7 | -24 | 13 | 120 | 101 | 1
Cc1ccc(-n2c(SCC(=O)N3CCCc4ccccc43)nnc2-c2cccnc2)c(C)c1 | 0.72 | 0 | -25 | 100 | 85 | 20
COc1ccc(-n2c(C)cc(C(=O)CCl)c2C)cc1 | 3.9* | 16 | -44 | 84 | 105 | -4
CSc1nnnn1-c1ccc(C)c(Cl)c1 | 1 | 4 | 27 | 96 | 104 | -4
COc1ccccc1Nc1ccc(C(=O)NCc2cccs2)cn1 | 2.2 | -15 | -2 | 113 | 86 | 18
